Results taken from ChEMBL document CHEMBL1687766, “In vitro activity of the new multivalent glycopeptide-cephalosporin antibiotic TD-1792 against vancomycin-nonsusceptible Staphylococcus isolates” (Antimicrob Agents Chemother, 2010).
≈ marks a conversion by molar mass, not a printed value.

Experiments:
Assay type in all cases: functional
Staphylococcus aureus [1] = assay: Antimicrobial activity against vancomycin-resistant Staphylococcus aureus isolate PA after 24 hrs by microdilution method in presence of 50% human serum
Outline: (§1)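 Broth microdilution per CLSI, inoculum 5 × 10^5 CFU/ml, 24 h at 35°C, in duplicate. Medium was 50% (vol/vol) human serum plus 50% broth, final 25 SMHB for TD-1792 and 50 SMHB for daptomycin. Serum was heated 56°C for 1 h and filtered through 0.8, 0.5 and 0.22 μm. MBC by plating clear wells on BHI agar.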

Staphylococcus aureus [2] = assay: Antimicrobial activity against vancomycin-intermediate Staphylococcus aureus isolate MU50 after 24 hrs by microdilution method in presence of 50% human serum; details: isolate MU50, 24 h; outline: as §1
Staphylococcus aureus [3] = assay: Antimicrobial activity against vancomycin-resistant Staphylococcus aureus isolate NY after 24 hrs by microdilution method in presence of 50% human serum; outline: as §1
Staphylococcus aureus [4] = assay: Ratio of MIC for vancomycin-intermediate Staphylococcus aureus isolate NJ992 in presence of 50% human serum to MIC for vancomycin-intermediate Staphylococcus aureus isolate NJ992
Outline: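 Ratio of the broth microdilution MIC (5 × 10^5 CFU/ml, 24 h, 35°C, duplicate) measured in 50% heat-treated human serum/supplemented Mueller-Hinton broth to the MIC measured in supplemented broth alone.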

Staphylococcus aureus [5] = assay: Antimicrobial activity against vancomycin-intermediate Staphylococcus aureus isolate MU50 assessed as bacterial count at 8 times MIC after 24 hrs by colony counting method
Outline: (§2)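 24-h time-kill run in triplicate in supplemented Mueller-Hinton broth (12.5 μg/ml Mg, 25 μg/ml Ca), adjusted to 1.1–1.3 mM Ca for daptomycin. […] Samples were taken at 0, 1, 4, 8 and 24 h and counted on BHI agar after 24 h at 35°C. Value is log10 CFU/ml change from baseline at 24 h.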

Staphylococcus aureus [6] = assay: Antimicrobial activity against vancomycin-intermediate Staphylococcus aureus isolate MU50 assessed as bacterial count at 16 times MIC after 24 hrs by colony counting method
Outline: (§3)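 Time-kill in triplicate. Mid-exponential culture (OD600 ~0.3) diluted in supplemented Mueller-Hinton broth to 5 × 10^6 CFU/ml. Daptomycin was run at physiologic calcium, 1.1 to 1.3 mM. […] Samples at 0, 1, 4, 8 and 24 h were diluted in cold saline or vacuum filtered, then spiral-plated on BHI agar for 24 h at 35°C. Value is the log10 CFU/ml change from baseline at 24 h.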

Staphylococcus aureus [7] = assay: Antimicrobial activity against vancomycin-intermediate Staphylococcus aureus isolate NJ992 assessed as bacterial count at 4 times MIC after 24 hrs by colony counting method; outline: as §2
Staphylococcus aureus [8] = assay: Antimicrobial activity against vancomycin-intermediate Staphylococcus aureus isolate NJ992 assessed as bacterial count at 8 times MIC after 24 hrs by colony counting method; outline: as §2
Staphylococcus aureus [9] = assay: Antimicrobial activity against vancomycin-intermediate Staphylococcus aureus isolate NJ992 assessed as bacterial count at 16 times MIC after 24 hrs by colony counting method; outline: as §2
Staphylococcus aureus [10] = assay: Antimicrobial activity against vancomycin-intermediate Staphylococcus aureus isolate MU50 assessed as bacterial count at 8 times MIC after 24 hrs by colony counting method in presence of 50% human serum
Outline: (§4)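 Triplicate 24-h time-kill in 50% human serum (heated 56°C 1 h, filtered) mixed with supplemented Mueller-Hinton broth, giving final 25 μg/ml Ca broth strength for TD-1792 and 50 for daptomycin. […] Samples from 0 to 24 h were counted on BHI agar (35°C, 24 h). Value is log10 CFU/ml change from baseline.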

Staphylococcus aureus [11] = assay: Antimicrobial activity against vancomycin-intermediate Staphylococcus aureus isolate MU50 assessed as bacterial count at 16 times MIC after 24 hrs by colony counting method in presence of 50% human serum; outline: as §4
Staphylococcus aureus [12] = assay: Antimicrobial activity against vancomycin-intermediate Staphylococcus aureus isolate NJ992 assessed as bacterial count at 8 times MIC after 24 hrs by colony counting method in presence of 50% human serum
Outline: (§5)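 Time-kill in triplicate, starting inoculum 5 × 10^6 CFU/ml from a mid-exponential culture. Medium was 50% heat-treated, filtered human serum plus 50% broth, final 25 SMHB for TD-1792 and 50 SMHB for daptomycin. Drug at multiples of MIC. Samples to 24 h were plated on BHI agar for 24 h at 35°C. Value is the log10 CFU/ml change from baseline at 24 h.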

Staphylococcus aureus [13] = assay: Antimicrobial activity against vancomycin-intermediate Staphylococcus aureus isolate NJ992 assessed as bacterial count at 32 times MIC after 24 hrs by colony counting method in presence of 50% human serum; outline: as §4
Staphylococcus aureus [14] = assay: Antimicrobial activity against vancomycin-resistant Staphylococcus aureus isolate MI assessed as bacterial count at 4 times MIC after 24 hrs by colony counting method; outline: as §3
Staphylococcus aureus [15] = assay: Antimicrobial activity against vancomycin-resistant Staphylococcus aureus isolate PA assessed as bacterial count at 32 times MIC after 24 hrs by colony counting method; outline: as §3
Staphylococcus aureus [16] = assay: Antimicrobial activity against vancomycin-resistant Staphylococcus aureus isolate MI assessed as bacterial count at 4 times MIC after 24 hrs by colony counting method in presence of 50% human serum; outline: as §5
Staphylococcus aureus [17] = assay: Antimicrobial activity against vancomycin-resistant Staphylococcus aureus isolate NY after 24 hrs by microdilution method
Outline: (§6)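 Broth microdilution per CLSI, inoculum 5 × 10^5 CFU/ml, Mueller-Hinton broth with 12.5 μg/ml magnesium and 25 μg/ml calcium (SMHB). Daptomycin was instead tested in SMHB at physiologic calcium (final 1.1 to 1.3 mM). Incubation 24 h at 35°C; MIC read; run in duplicate. MBC from 5-μl samples of clear wells plated on BHI agar, 24 h at 35°C.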

Staphylococcus aureus [18] = assay: Antimicrobial activity against vancomycin-intermediate Staphylococcus aureus isolate NJ992 after 24 hrs by microdilution method; details: isolate NJ992, 24 h; outline: as §6
Staphylococcus aureus [19] = assay: Antimicrobial activity against vancomycin-resistant Staphylococcus aureus isolate MI after 24 hrs by microdilution method; outline: as §6
Staphylococcus aureus [20] = assay: Antimicrobial activity against vancomycin-intermediate Staphylococcus aureus after 24 hrs by microdilution method in presence of 50% human serum; details: for MBC / MIC50 / MIC90: Staphylococcus aureus, 24 h; outline: as §1
[21] = tested on: Staphylococcus haemolyticus; assay: Antimicrobial activity against vancomycin-intermediate Staphylococcus haemolyticus after 24 hrs by microdilution method; details: for MBC / MIC50 / MIC90: Staphylococcus haemolyticus, 24 h
Outline: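 CLSI broth microdilution in supplemented Mueller-Hinton broth (12.5 μg/ml Mg, 25 μg/ml Ca), with Ca adjusted to 1.1–1.3 mM for daptomycin. Inoculum was 5 × 10^5 CFU/ml, incubated 24 h at 35°C, done in duplicate. For MBC, clear wells were plated on BHI agar and read after 24 h at 35°C.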

Staphylococcus aureus [22] = assay: Antimicrobial activity against vancomycin-heteroresistant Staphylococcus aureus after 24 hrs by microdilution method; details: Staphylococcus aureus, 24 h; outline: as §6

| Structure (SMILES) | MBC (Staphylococcus aureus [1]) | MIC (Staphylococcus aureus [1]) | MBC (Staphylococcus aureus [2]) | MIC (Staphylococcus aureus [2]) | MBC (Staphylococcus aureus [3]) | MIC (Staphylococcus aureus [3]) | Ratio (Staphylococcus aureus [4]) | log10CFU/ml (Staphylococcus aureus [5]) | log10CFU/ml (Staphylococcus aureus [6]) | log10CFU/ml (Staphylococcus aureus [7]) | log10CFU/ml (Staphylococcus aureus [8]) | log10CFU/ml (Staphylococcus aureus [9]) | log10CFU/ml (Staphylococcus aureus [10]) | log10CFU/ml (Staphylococcus aureus [11]) | log10CFU/ml (Staphylococcus aureus [12]) | log10CFU/ml (Staphylococcus aureus [13]) | log10CFU/ml (Staphylococcus aureus [14]) | log10CFU/ml (Staphylococcus aureus [15]) | log10CFU/ml (Staphylococcus aureus [16]) | MBC (Staphylococcus aureus [17]) | other results |
| --- | --- | --- | --- | --- | --- | --- | --- | --- | --- | --- | --- | --- | --- | --- | --- | --- | --- | --- | --- | --- | --- |
| CN[C@H](CC(C)C)C(=O)N[C@H]1C(=O)N[C@@H](CC(N)=O)C(=O)N[C@H]2C(=O)N[C@H]3C(=O)N[C@H](C(=O)N[C@H](C(=O)NCCCO/N=C(\C(=O)N[C@@H]4C(=O)N5C(C(=O)[O-])=C(C[n+]6ccccc6)CS[C@H]45)c4nc(N)sc4Cl)c4cc(O)cc(O)c4-c4cc3ccc4O)[C@H](O)c3ccc(c(Cl)c3)Oc3cc2cc(c3O[C@@H]2O[C@H](CO)[C@@H](O)[C@H](O)[C@H]2O[C@H]2C[C@](C)(N)[C@H](O)[C@H](C)O2)Oc2ccc(cc2Cl)[C@H]1O | 0.125 µg/mL | 0.125 µg/mL | 0.25 µg/mL | 0.25 µg/mL | 0.5 µg/mL | 0.25 µg/mL | 4 | 4.33 | 4.94 | 3.84 | 4.48 | 4.94 | 3.6 | 4.37 | 4.09 | 4.92 | 2.95 | 5.05 | 4.12 | 0.06 µg/mL (≈ 0.0303 µM) | MIC (Staphylococcus aureus [17]): 0.03 µg/mL (≈ 0.0151 µM); MBC (Staphylococcus aureus [18]): 0.06 µg/mL (≈ 0.0303 µM); MIC (Staphylococcus aureus [18]): 0.06 µg/mL (≈ 0.0303 µM); MBC (Staphylococcus aureus [19]): 0.5 µg/mL (≈ 0.252 µM); MIC (Staphylococcus aureus [19]): 0.25 µg/mL (≈ 0.126 µM); MBC50 (Staphylococcus aureus [20]): 0.25 µg/mL; MBC90 (Staphylococcus aureus [20]): 0.5 µg/mL; MBC (Staphylococcus aureus [20]): 0.03 µg/mL; MIC50 (Staphylococcus aureus [20]): 0.25 µg/mL; MIC90 (Staphylococcus aureus [20]): 0.5 µg/mL; MBC50 [21]: 0.06 µg/mL (≈ 0.0303 µM); MBC90 [21]: 0.125 µg/mL (≈ 0.063 µM); MBC [21]: 0.015 µg/mL (≈ 0.00756 µM); MIC50 [21]: 0.06 µg/mL (≈ 0.0303 µM); MIC90 [21]: 0.125 µg/mL (≈ 0.063 µM); MBC (Staphylococcus aureus [22]): 0.015 µg/mL (≈ 0.00756 µM); MIC50 (Staphylococcus aureus [22]): 0.06 µg/mL (≈ 0.0303 µM); MIC90 (Staphylococcus aureus [22]): 0.125 µg/mL (≈ 0.063 µM) |
| CCCCCCCCCC(=O)N[C@@H](Cc1c[nH]c2ccccc12)C(=O)N[C@H](CC(N)=O)C(=O)N[C@@H](CC(=O)O)C(=O)N[C@@H]1C(=O)NCC(=O)N[C@@H](CCCN)C(=O)N[C@@H](CC(=O)O)C(=O)N[C@H](C)C(=O)N[C@@H](CC(=O)O)C(=O)NCC(=O)N[C@H](CO)C(=O)N[C@@H]([C@H](C)CC(=O)O)C(=O)N[C@@H](CC(=O)c2ccccc2N)C(=O)O[C@@H]1C | 0.5 µg/mL | 0.25 µg/mL | 2 µg/mL | 2 µg/mL | 0.25 µg/mL | 0.25 µg/mL | 2 | 4.82 | 5.12 | 3.61 | 3.86 | 4.68 | 4.13 | 5.09 | 5.01 | 5.04 | 4.59 | 5.1 | 2.53 | 0.125 µg/mL (≈ 0.0771 µM) | MIC (Staphylococcus aureus [17]): 0.125 µg/mL (≈ 0.0771 µM); MBC (Staphylococcus aureus [18]): 1 µg/mL (≈ 0.617 µM); MIC (Staphylococcus aureus [18]): 1 µg/mL (≈ 0.617 µM); MBC (Staphylococcus aureus [19]): 0.25 µg/mL (≈ 0.154 µM); MIC (Staphylococcus aureus [19]): 0.25 µg/mL (≈ 0.154 µM); MBC50 (Staphylococcus aureus [20]): 4 µg/mL; MBC90 (Staphylococcus aureus [20]): 8 µg/mL; MBC (Staphylococcus aureus [20]): 1 µg/mL; MIC50 (Staphylococcus aureus [20]): 1 µg/mL; MIC90 (Staphylococcus aureus [20]): 4 µg/mL; MBC50 [21]: 1 µg/mL (≈ 0.617 µM); MBC90 [21]: 2 µg/mL (≈ 1.23 µM); MBC [21]: 0.25 µg/mL (≈ 0.154 µM); MIC50 [21]: 1 µg/mL (≈ 0.617 µM); MIC90 [21]: 1 µg/mL (≈ 0.617 µM); MBC (Staphylococcus aureus [22]): 0.25 µg/mL (≈ 0.154 µM); MIC50 (Staphylococcus aureus [22]): 1 µg/mL (≈ 0.617 µM); MIC90 (Staphylococcus aureus [22]): 1 µg/mL (≈ 0.617 µM) |
